Some results are limits rather than exact numbers.

The term Papp denotes the rate of passage across a membrane or cell layer, normalised by area and donor concentration. One may read the IC50 as the midpoint of a concentration-inhibition curve. Usually AUC(0-inf) stands for total exposure, with the tail of the curve extrapolated. Read a high AUC(0-inf) as more exposure. As a reminder, the Tmax is the time at which the peak concentration occurs. A word on the AUC: it is the area under the concentration-time curve, a measure of exposure. Low values mean low exposure, high ones high exposure.

The nature of series [1]: Apparent permeability of the compound in human Caco2 cells. Format: ADME, cell-based. As to conditions: Caco-2. In general terms: Passage across Caco-2 layers is used to estimate intestinal permeability.
Series [2] concerns the target T1, Acyl-CoA desaturase 1 (Rattus norvegicus, UniProt P07308).
T1 sequence (P07308 whole entry): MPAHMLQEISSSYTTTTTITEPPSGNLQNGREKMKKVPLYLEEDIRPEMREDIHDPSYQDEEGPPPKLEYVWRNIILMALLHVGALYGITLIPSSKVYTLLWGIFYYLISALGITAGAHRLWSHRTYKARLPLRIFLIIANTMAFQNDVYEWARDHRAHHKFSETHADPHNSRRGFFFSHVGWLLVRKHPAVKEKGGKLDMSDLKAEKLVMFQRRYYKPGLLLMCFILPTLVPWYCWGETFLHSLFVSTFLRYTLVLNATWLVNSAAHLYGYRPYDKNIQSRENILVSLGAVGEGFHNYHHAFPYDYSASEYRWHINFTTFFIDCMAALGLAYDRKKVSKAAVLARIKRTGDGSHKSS
Put plainly: Inhibition of rat liver microsome SCD assessed as reduction in [3H]H2O production using stearoyl [9,10-3H]CoA as substrate in presence of NADH incubated for 30 mins by scintillation counting method. Format: microsomes. The method in brief:
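Desaturation of [9,10-3H]stearoyl-CoA measured as released [3H]H2O. Water was separated from charcoal-adsorbed substrate by filtration and counted by scintillation. Remaining activity = (compound − background)/(control − background). DMSO wells served as control and pre-stopped wells as background. IC50 was interpolated from the two points bracketing 50%.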

Series [3] has as its target Cytochrome P450 3A4 (Homo sapiens, UniProt P08684). Briefly: Inhibition of CYP3A4 (unknown origin). Format: ADME.
Series [4] addresses T2, Cytochrome P450 1A2 (Homo sapiens, UniProt P05177).
T2 sequence (P05177 whole entry): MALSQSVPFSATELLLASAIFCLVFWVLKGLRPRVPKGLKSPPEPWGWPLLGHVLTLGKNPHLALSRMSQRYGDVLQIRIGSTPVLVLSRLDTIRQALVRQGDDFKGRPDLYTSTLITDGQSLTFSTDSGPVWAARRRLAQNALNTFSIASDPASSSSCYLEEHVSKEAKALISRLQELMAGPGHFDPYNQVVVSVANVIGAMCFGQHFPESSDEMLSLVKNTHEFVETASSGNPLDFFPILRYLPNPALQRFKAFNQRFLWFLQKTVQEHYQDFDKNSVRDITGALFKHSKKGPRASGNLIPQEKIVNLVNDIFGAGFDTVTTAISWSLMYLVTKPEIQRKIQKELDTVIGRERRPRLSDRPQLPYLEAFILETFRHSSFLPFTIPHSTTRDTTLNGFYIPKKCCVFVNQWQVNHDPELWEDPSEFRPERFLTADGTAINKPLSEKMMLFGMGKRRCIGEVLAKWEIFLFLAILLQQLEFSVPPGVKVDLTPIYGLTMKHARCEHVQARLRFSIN
Put plainly: Inhibition of CYP1A2 (unknown origin). Type of series: ADME.

Series [5] deals with Cytochrome P450 2C19 (Homo sapiens, UniProt P33261). Briefly: Inhibition of CYP2C19 (unknown origin). Type of series: ADME.
Chain of Cytochrome P450 2C19 (P33261 whole entry): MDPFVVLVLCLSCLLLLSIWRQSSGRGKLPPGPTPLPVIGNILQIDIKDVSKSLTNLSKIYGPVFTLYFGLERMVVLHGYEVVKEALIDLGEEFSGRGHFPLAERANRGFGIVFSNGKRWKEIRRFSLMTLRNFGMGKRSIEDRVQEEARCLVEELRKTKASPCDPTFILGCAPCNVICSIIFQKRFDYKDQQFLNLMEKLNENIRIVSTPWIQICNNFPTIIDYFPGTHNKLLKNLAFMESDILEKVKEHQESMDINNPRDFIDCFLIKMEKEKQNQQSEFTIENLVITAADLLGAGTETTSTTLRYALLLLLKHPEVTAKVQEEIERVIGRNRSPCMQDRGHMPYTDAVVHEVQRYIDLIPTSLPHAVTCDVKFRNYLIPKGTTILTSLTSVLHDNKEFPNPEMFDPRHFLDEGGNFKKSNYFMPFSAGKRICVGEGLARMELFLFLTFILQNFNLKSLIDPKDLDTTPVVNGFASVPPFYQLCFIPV
The nature of series [6]: AUC (0 to infinity) in Sprague-Dawley rat at 10 mg/kg, po. The following applies: in vivo. Format: ADME, organism-based. Set-up: dose 10 mg/kg, route oral, time infinity.
Series [7] can be described thus: Tmax in C57BL/6J mouse at 10 mg/kg, po. Type of series: ADME, organism-based. The following applies: in vivo. In outline: (§1)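 Two male C57BL/6J mice per route, 10 mg/kg po and 1 mg/kg iv. Plasma concentration–time profiles gave Cmax, tmax, terminal half-life and AUC0-inf. Bioavailability was derived from the po and iv data.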
Series [8] is described as follows: Apparent terminal half life in C57BL/6J mouse at 10 mg/kg, po. Type of series: ADME, organism-based. As to conditions: in vivo, read-out: betat1/2(app) (converted). The method in brief: as §1
Series [9] can be described thus: AUC (0 to infinity) in C57BL/6J mouse at 10 mg/kg, po. Format: ADME, organism-based. Set-up: dose 10 mg/kg, time infinity, route oral. The following applies: in vivo.
For series [10], the system named is Mus musculus. Put plainly: Antidiabetic activity in high fat diet fed C57BL/6J mouse assessed as reduction in plasma glucose AUC (0 to 120 mins) administered orally as diet mixture for 43 days and measured on day 22 of administration after overnight fasting by OGTT method. Type of series: functional, organism-based. In outline:
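Male? not stated. C57BL/6J mice fed high fat diet for one month, then given compound as HFD admixture (0.0040% or 0.0133%) for ~3 or 10 mg/kg/day over 43 days (10–16 weeks of age); controls on normal chow or HFD. Day 22: overnight fast, glucose load 1 g/kg; plasma glucose at 0, 0.5, 1, 2 h, AUC calculated; n=5–8, mean ± SD, Dunnett's test.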

The subject of series [11] is Rattus norvegicus. Put plainly: Ex vivo inhibition of SCD1 in high sucrose diet Sprague-Dawley rat liver treated orally for 6 hrs followed by incubation with [14C]stearoyl-CoA substrate for 10 mins by TLC assay. Format: functional, organism-based. The method in brief: (§2)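 Sprague-Dawley rats on a high sucrose diet, given oral 1 or 10 mg/kg. Liver, epididymal adipose and eyelid were taken 6 h later and homogenized. S9 SCD activity was measured by [14C]stearoyl-CoA conversion to oleate and quantified by AgNO3 TLC imaging. Result is % remaining activity versus control, mean ± SD, n=3.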

The test system of series [12] is Rattus norvegicus. Briefly: Ex vivo inhibition of SCD1 in high sucrose diet Sprague-Dawley rat epididymal adipose tissue treated orally for 6 hrs followed by incubation with [14C]stearoyl-CoA substrate for 10 mins by TLC assay. Format: organism-based. The following applies: po. The method in brief:
as §2

A short description of series [13]: Ratio of drug uptake in high sucrose diet Sprague-Dawley rat liver to eyelid at 10 mg/kg, po treated after 6 hrs. Type of series: ADME, organism-based. As to conditions: in vivo. In outline: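 Sprague-Dawley rats on a high sucrose diet, given a single oral 10 mg/kg dose. Plasma, liver and eyelid drug concentrations were measured 6 h later, n=3. Liver/eyelid ratio was taken from the tissue concentrations.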

The test system of series [14] is Rattus norvegicus. Briefly: Anti-hepatic steatosis activity in high sucrose very low fat diet fed Sprague-Dawley rat assessed as reduction in triglyceride level in liver administered orally once daily for 8 days and measured on day 8 post last dose. Format: functional, organism-based. In outline:
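SD rats kept on a high sucrose very low fat diet, dosed orally at 1 or 10 mg/kg once daily for 8 days. On day 8, liver slices were homogenized in methanol and extracted with methanol/chloroform. The supernatant was dried under N2 and redissolved in 2-propanol. Triglyceride was read on an automatic analyzer and expressed as mg/g tissue.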

A short description of series [15]: AUC in Sprague-Dawley rat at 100 mg/kg, po. Format: ADME, organism-based. As to conditions: in vivo. The method in brief:
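Male 6-week-old SD rats, 5 per group, dosed orally once daily for 2 weeks as a suspension in 0.5% methylcellulose aqueous solution. Plasma drug levels taken 24 h after dosing on days 1, 5 and 10. Exposure figure is from this 2-week repeat-dose toxicity study.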

Chain of Cytochrome P450 3A4 (P08684 whole entry): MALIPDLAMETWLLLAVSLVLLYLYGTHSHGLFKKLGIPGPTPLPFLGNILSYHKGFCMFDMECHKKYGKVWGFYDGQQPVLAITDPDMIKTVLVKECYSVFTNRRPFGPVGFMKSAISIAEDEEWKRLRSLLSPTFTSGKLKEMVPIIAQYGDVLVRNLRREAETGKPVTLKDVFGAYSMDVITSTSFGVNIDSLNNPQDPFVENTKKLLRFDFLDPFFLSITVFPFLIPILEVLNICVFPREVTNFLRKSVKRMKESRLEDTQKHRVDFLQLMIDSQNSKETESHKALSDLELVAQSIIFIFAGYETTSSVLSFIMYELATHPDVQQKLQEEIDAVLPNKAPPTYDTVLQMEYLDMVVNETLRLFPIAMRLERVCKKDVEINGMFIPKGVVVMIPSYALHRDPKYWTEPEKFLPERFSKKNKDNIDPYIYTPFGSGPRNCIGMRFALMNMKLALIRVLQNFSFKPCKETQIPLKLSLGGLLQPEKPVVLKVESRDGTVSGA

As for `CCCCc1ccccc1NCc1ccc(C(=O)Nc2nc(CC(=O)O)cs2)s1`, the Papp in series [1] is 43.6 ×10⁻⁶ cm/s. Further, the IC50 in series [2] was 6.5 nM; in series [3], > 50 µM; in [4], > 50 µM; in series [5] it was > 50 µM. In addition, the AUC(0-inf) in series [6] was 16.5 µM·h; in series [9], 10.2 µM·h. Besides, the Tmax in series [7] was found to be 1 h. Besides, the half-life in [8] is 312 min. Also, the Activity result in [10] and in series [14] was “Dose-dependent effect” in each case. The inhibition result in [11] is “Dose-dependent effect”. The “inhibition (INH)” value in series [12] is “Dose-dependent effect”. In addition, in [13], the Ratio is 6.3. Moreover, in [15], the AUC stood at 179 µM·h.

The values are drawn from ChEMBL document CHEMBL4265954, “Discovery of potent liver-selective stearoyl-CoA desaturase-1 (SCD1) inhibitors, thiazole-4-acetic acid derivatives, for the treatment of diabetes, hepatic steatosis, and obesity” (Eur J Med Chem, 2018).
